According to ChEMBL document CHEMBL3576763, “Synthesis and Biological Activities of 5-Thio-α-GalCers” (2015):
Calls of active or inactive are those of the source. No cut-off for these calls is given here.

Experiments:
Mus musculus [1] = test: Immunostimulatory activity in B6 mouse assessed as induction of IL-4 production in serum at 100 ug/kg, ip measured after 12 hrs by ELISA; assay type: functional, organism-based
Procedure, shortened: (§1)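 Glycolipid given intraperitoneally to B6 mice at 100 μg/kg. Serum IFN-γ and IL-4 measured at several time points after injection. Two mice per group, each mouse's serum assayed individually at each time.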

Mus musculus [2] = test: Immunostimulatory activity in B6 mouse assessed as induction of IL-4 production in serum at 100 ug/kg, ip measured up to 12 hrs by ELISA; assay type: functional, organism-based; procedure, shortened: as §1
iNKT [3] = test: Immunostimulatory activity in B6 mouse iNKT cells assessed as induction of IFN-gamma production at 1000 ng/ml incubated for 16 hrs followed by brefeldin A addition measured after 2 hrs by flow cytometric analysis (reference value: 0.6%); assay type: functional
Procedure, shortened: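 Mouse splenocytes stimulated with glycolipid in vitro; IFN-γ measured in cells gated as CD3+DX5+CD1d tetramer+ NKT cells. Control cells held in complete 1640 medium only; PMA plus ionomycin used as positive control.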

Mus musculus [4] = test: Immunostimulatory activity in B6 mouse assessed as induction of IFN-gamma production in serum at 100 ug/kg, ip after 24 hrs by ELISA; assay type: functional; procedure, shortened: as §1
Mus musculus [5] = test: Immunostimulatory activity in B6 mouse assessed as induction of IFN-gamma production in serum at 100 ug/kg, ip by ELISA; assay type: functional, organism-based; procedure, shortened: as §1
Mus musculus [6] = test: Immunostimulatory activity in B6 mouse assessed as induction of IL-4 production in serum at 100 ug/kg, ip measured at 3 hrs by ELISA; assay type: functional, organism-based; procedure, shortened: as §1
Mus musculus [7] = test: Immunostimulatory activity in B6 mouse assessed as induction of IFN-gamma production in serum at 100 ug/kg, ip measured at 6 to 24 hrs by ELISA; assay type: functional; procedure, shortened: as §1
iNKT [8] = test: Immunostimulatory activity in B6 mouse iNKT cells assessed as induction of IFN-gamma production incubated for 16 hrs followed by brefeldin A addition measured after 2 hrs by flow cytometric analysis in presence of ionomycin (reference value: 0.6%); assay type: functional

SMILES	Activity (Mus musculus [1])	Activity (Mus musculus [2])	Activity (iNKT [3])	Activity (Mus musculus [4])	Activity (Mus musculus [5])	Activity (Mus musculus [6])	Activity (Mus musculus [7])	Activity (iNKT [8])
CCCCCCCCCCCCCCCCCCCCCCCCCC(=O)N[C@@H](CO[C@H]1S[C@H](CO)[C@H](O)[C@H](O)[C@H]1O)[C@H](O)[C@H](O)CCCCCCCCCCCCCC	inactive	Active	8.5%	1722 pg/mL				
CCCCCCCCCCCCCC[C@@H](O)[C@@H](O)[C@H](CO[C@H]1S[C@H](CO)[C@H](O)[C@H](O)[C@H]1O)NC(=O)CCCCCCCCCCCCC	inactive	inactive	6%		Active			
CCCCCCCCCCCCCCCCCCCCCCCCCC(=O)N[C@@H](CO[C@H]1O[C@H](CO)[C@H](O)[C@H](O)[C@H]1O)[C@H](O)[C@H](O)CCCCCCCCCCCCCC [RGI-7000]			4.1%			Active	2127 pg/mL	
CCCCCCCCCCCCCC(=O)O[C@@H]1[C@@H](C)[C@@]2(O)[C@@H](C=C(CO)C[C@]3(O)C(=O)C(C)=C[C@@H]23)[C@@H]2C(C)(C)[C@]12OC(C)=O [PHORBOL MYRISTATE ACETATE]								8.5%
CCCCCCCCCCCCCC[C@@H](O)[C@@H](O)[C@H](CO[C@H]1S[C@H](CO)[C@H](O)[C@H](O)[C@H]1O)NC(=O)CCCCCCC	inactive		1.4%		inactive			
